Laboratory results reported in ChEMBL document CHEMBL1139305, “Design, synthesis and pharmacological screening of novel antihypertensive agents using hybrid approach” (Bioorg Med Chem, 2009).
Converted amounts (≈) assume the structure as drawn. The source made the active and inactive calls. The rule behind the calls is not given here.

Key:
Rattus norvegicus [1] = test: Effect on heart rate in anesthetized Wistar rat assessed as number of Q-T-intervals at 40 mg/kg, ip after 45 mins by electrocardiography; format: functional; details: route intraperitoneal
Outline: (§1)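 Wistar rats (250–300 g) anaesthetised with thiopental 60 mg/kg ip, then given compound ip at 40 mg/kg in 0.5% aqueous methyl cellulose. ECG recorded by transducer, with heart rate (beats/min) and P–Q, QRS and Q–T intervals (ms) taken at 0, 15, 30, 45 and 60 min after dosing.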

Rattus norvegicus [2] = test: Effect on heart rate in anesthetized Wistar rat assessed as number of P-Q-intervals at 40 mg/kg, ip after 45 mins by electrocardiography; format: functional; details: route intraperitoneal; outline: as §1
Rattus norvegicus [3] = test: Effect on heart rate in anesthetized Wistar rat assessed as number of QRS complex at 40 mg/kg, ip after 45 mins by electrocardiography; format: functional; details: route intraperitoneal; outline: as §1
Rattus norvegicus [4] = test: Vasorelaxation activity […] assessed as inhibition of norepinephrine-induced contraction of aorta ring at 0.1 mg/ml; format: functional
Outline: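 Isolated Wistar rat aorta rings in physiological salt solution at 37 °C, gassed 95% O2/5% CO2, isometric tension, 60 min equilibration. After contraction plateau, test compound (0.1 mg/mL) added cumulatively; EC50 (g/mL) derived from cumulative concentration–response curves against norepinephrine.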

Rattus norvegicus [5] = organism: Rattus norvegicus; test: NO release in Wistar rat by Griess reagent assay in presence of L-cysteine relative to control
Rattus norvegicus [6] = test: Effect on heart rate in anesthetized Wistar rat assessed as number of beats per minutes at 40 mg/kg, ip after 30 mins by electrocardiography; format: functional; details: route intraperitoneal; outline: as §1
Rattus norvegicus [7] = test: Effect on heart rate in anesthetized Wistar rat assessed as number of P-Q-intervals at 40 mg/kg, ip after 30 mins by electrocardiography; format: functional; details: route intraperitoneal; outline: as §1
Rattus norvegicus [8] = test: Cardiovascular effect in anaesthetized Wistar rat assessed as mean arterial pressure at 40 mg/kg, ip after 45 mins; format: functional, Artery; details: route intraperitoneal
Outline: (§2)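 Adult normotensive Wistar rats (250–300 g) under thiopental (60 mg/kg ip). Right carotid artery cannulated with a heparinised catheter (20 IU/mL in saline, flushed every 30 min) connected to a pressure transducer. Measurement began one hour after surgery. Compound given ip at 40 mg/kg in 0.5% methyl cellulose, with mean arterial pressure read at 0, 15, 30, 45 and 60 min.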

Rattus norvegicus [9] = test: Effect on heart rate in anesthetized Wistar rat assessed as number of beats per minutes at 40 mg/kg, ip after 60 mins by electrocardiography; format: functional; details: route intraperitoneal; outline: as §1
Rattus norvegicus [10] = test: Effect on heart rate in anesthetized Wistar rat assessed as number of QRS complex at 40 mg/kg, ip after 15 mins by electrocardiography; format: functional; details: route intraperitoneal; outline: as §1
Rattus norvegicus [11] = test: Effect on heart rate in anesthetized Wistar rat assessed as number of P-Q-intervals at 40 mg/kg, ip after 15 mins by electrocardiography; format: functional; details: route intraperitoneal; outline: as §1
Rattus norvegicus [12] = test: Effect on heart rate in anesthetized Wistar rat assessed as number of P-Q-intervals at 40 mg/kg, ip after 60 mins by electrocardiography; format: functional; details: route intraperitoneal; outline: as §1
Rattus norvegicus [13] = test: Cardiovascular effect in anaesthetized Wistar rat assessed as mean arterial pressure at 40 mg/kg, ip after 30 mins; format: functional, Artery; details: route intraperitoneal; outline: as §2
Rattus norvegicus [14] = test: Cardiovascular effect in anaesthetized Wistar rat assessed as mean arterial pressure at 40 mg/kg, ip after 15 mins; format: functional, Artery; details: route intraperitoneal; outline: as §2
Rattus norvegicus [15] = test: Effect on heart rate in anesthetized Wistar rat assessed as number of beats per minutes at 40 mg/kg, ip after 15 mins by electrocardiography; format: functional; details: route intraperitoneal; outline: as §1
Rattus norvegicus [16] = test: Effect on heart rate in anesthetized Wistar rat assessed as number of QRS complex at 40 mg/kg, ip after 30 mins by electrocardiography; format: functional; details: route intraperitoneal; outline: as §1
Rattus norvegicus [17] = test: Effect on heart rate in anesthetized Wistar rat assessed as number of Q-T-intervals at 40 mg/kg, ip after 15 mins by electrocardiography; format: functional; details: route intraperitoneal; outline: as §1
Rattus norvegicus [18] = test: Effect on heart rate in anesthetized Wistar rat assessed as number of beats per minutes at 40 mg/kg, ip after 45 mins by electrocardiography; format: functional; details: route intraperitoneal; outline: as §1
Rattus norvegicus [19] = test: Cardiovascular effect in anaesthetized Wistar rat assessed as mean arterial pressure at 40 mg/kg, ip after 60 mins; format: functional, Artery; details: route intraperitoneal; outline: as §2
Rattus norvegicus [20] = test: Effect on heart rate in anesthetized Wistar rat assessed as number of Q-T-intervals at 40 mg/kg, ip after 60 mins by electrocardiography; format: functional; details: route intraperitoneal; outline: as §1
Rattus norvegicus [21] = test: Effect on heart rate in anesthetized Wistar rat assessed as number of Q-T-intervals at 40 mg/kg, ip after 30 mins by electrocardiography; format: functional; details: route intraperitoneal; outline: as §1
Rattus norvegicus [22] = test: Effect on heart rate in anesthetized Wistar rat assessed as number of QRS complex at 40 mg/kg, ip after 60 mins by electrocardiography; format: functional; details: route intraperitoneal; outline: as §1
Rattus norvegicus [23] = test: Antiarrhythmic activity in anaesthetized Wistar rat assessed as decrease in BaCl2-induced cardiac rhythm disturbance at 40 mg/kg, ip 60 mins before arrhythmogen challenge; format: functional, organism-based; set-up: dose 40 mg/kg; details: Heart
Outline: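 Rats (thiopental 60 mg/kg ip anaesthesia) given test compound ip at 40 mg/kg, suspended in 0.5% aqueous methyl cellulose, 60 min before iv barium chloride (32 mg/kg) to evoke arrhythmia. Scored by reduction of rhythm disturbances (premature ventricular beats, ventricular tachycardia, fibrillation) and mortality.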

SMILES | Activity (Rattus norvegicus [1]) | Activity (Rattus norvegicus [2]) | Activity (Rattus norvegicus [3]) | EC50 (Rattus norvegicus [4]) | % NO release (Rattus norvegicus [5]) | Activity (Rattus norvegicus [6]) | Activity (Rattus norvegicus [7]) | Activity (Rattus norvegicus [8]) | Activity (Rattus norvegicus [9]) | Activity (Rattus norvegicus [10]) | Activity (Rattus norvegicus [11]) | Activity (Rattus norvegicus [12]) | Activity (Rattus norvegicus [13]) | Activity (Rattus norvegicus [14]) | Activity (Rattus norvegicus [15]) | Activity (Rattus norvegicus [16]) | Activity (Rattus norvegicus [17]) | Activity (Rattus norvegicus [18]) | Activity (Rattus norvegicus [19]) | Activity (Rattus norvegicus [20]) | also measured
O=C(CO[N+](=O)[O-])NNC(=O)c1ccc(NCC(O)CN2C(=O)/C(=C/c3ccc(F)cc3)S/C2=N/c2ccccc2)cc1 (configuration not stated) | 68.2 | 52.4 | 23.2 | 49 µg/mL (≈ 80.5 µM) | 0.23% | 289.83 | 52.2 | 80.53 mmHg | 300.39 | 22.8 | 51.7 | 52.2 | 78.92 mmHg | 84.89 mmHg | 300.28 | 23.6 | 67.8 | 294.11 | 85.23 mmHg | 66.4 | Activity (Rattus norvegicus [21]): 68.6; Activity (Rattus norvegicus [22]): 22
CC(C)NCC(O)COc1ccc(CC(N)=O)cc1 (configuration not stated) [ATENOLOL] | – | – | – | – | – | – | – | 65.24 mmHg | – | – | – | – | 63.44 mmHg | 79.01 mmHg | – | – | – | – | 69.93 mmHg | – | –
O=C(CO[N+](=O)[O-])NNC(=O)c1ccc(NCC(O)CN2C(=O)/C(=C/c3cccc([N+](=O)[O-])c3)S/C2=N/c2ccccc2)cc1 (configuration not stated) | 71.8 | 56.2 | 21.8 | 141 µg/mL (≈ 222 µM) | 0.21% | 295.46 | 57.8 | 85.87 mmHg | 315.86 | 21.4 | 57 | 55.6 | 85.08 mmHg | 87.32 mmHg | 318.61 | 22.4 | 71.4 | 302.16 | 90.29 mmHg | 70.4 | Activity (Rattus norvegicus [23]): inactive; Activity (Rattus norvegicus [21]): 72.4; Activity (Rattus norvegicus [22]): 20.4
O=C(CO[N+](=O)[O-])NNC(=O)c1ccc(NCC(O)CN2C(=O)/C(=C/c3ccccc3O)S/C2=N/c2ccccc2)cc1 (configuration not stated) | 75.4 | 54.6 | 23.4 | 45.7 µg/mL (≈ 75.4 µM) | 0.29% | 291.85 | 54.2 | 64.32 mmHg | 294.57 | 21.2 | 51.4 | 52.8 | 72.44 mmHg | 82.91 mmHg | 298.24 | 22.4 | 73.2 | 279.28 | 76.24 mmHg | 72.8 | Activity (Rattus norvegicus [23]): Active; Activity (Rattus norvegicus [21]): 74.4; Activity (Rattus norvegicus [22]): 20.8
